In brackets after ≈: the same amount, converted by molar mass. Activity calls are given as the source filed them. The rule behind the calls is not given here.

The test system of assay [1] is Staphylococcus aureus. In words: Antimicrobial activity against methicillin-resistant Staphylococcus aureus N315 after 18 to 20 hrs by liquid microdilution method. Type of assay: functional. For orientation: Dilution methods test growth across graded concentrations, often in twofold steps.
Assay [2] has as its system Staphylococcus aureus. In words: Antimicrobial activity against methicillin-resistant Staphylococcus aureus OM481 clinical isolate after 18 to 20 hrs by liquid microdilution method. The format is functional.
In assay [3] the test system is Staphylococcus aureus. Nature of the assay: Antimicrobial activity against 2-phenoxyphenol/methicillin-resistant Staphylococcus aureus after 18 to 20 hrs by liquid microdilution method. Type of assay: functional.
Assay [4] deals with Staphylococcus aureus. Nature of the assay: Increase in cytoplasmic membrane permeability in Staphylococcus aureus N315 cells assessed as influx of EtBr by fluorescence assay. Type of assay: functional, organism-based. Summed up:
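Energized S. aureus N315 cells; EtBr uptake followed as rise in fluorescence (excitation 530 nm, emission 600 nm) immediately after adding test compound.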

Assay [5] concerns Staphylococcus aureus. In words: Bactericidal activity against Staphylococcus aureus N315 cells assessed as reduction of bacterial burden at MIC up to 24 hrs. Type of assay: functional. Summed up:
(§1)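 S. aureus N315 (MRSA strain) survival assay: compound added at 1× or 4× its MIC, with MIC determined by liquid microdilution. Read-out is the number of viable cells remaining over time after addition.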

Assay [6] deals with Staphylococcus aureus. Nature of the assay: Bactericidal activity against Staphylococcus aureus N315 cells assessed as reduction of bacterial burden at 4 times MIC up to 24 hrs. The format is functional, organism-based. Summed up:
as §1

The test system of assay [7] is Staphylococcus aureus. In words: Effect on membrane permeability assessed as increase in intracellular sodium levels in Staphylococcus aureus N315 cells by ICP-OES analysis. The format is functional, organism-based.
In assay [8] the test system is Staphylococcus aureus. In words: Effect on membrane permeability assessed as decrease in intracellular potassium levels in Staphylococcus aureus N315 cells by ICP-OES analysis. Type of assay: functional, organism-based.
Assay [9] deals with Staphylococcus aureus. Nature of the assay: Increase in cytoplasmic membrane permeability in Staphylococcus aureus N315 cells assessed as efflux of EtBr by fluorescence assay. The format is functional, organism-based. The method, boiled down: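 EtBr-loaded S. aureus N315 cells; EtBr release followed as fall in fluorescence (excitation 530 nm, emission 600 nm) after adding test compound.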

One may read the MIC as the least concentration at which growth counts as inhibited. The low end stands for a more susceptible organism, the high end for a less susceptible organism. Take `Oc1ccccc1Oc1ccccc1`: the MIC in the assay on Staphylococcus aureus [1] is 8 µg/mL (≈ 43 µM); in the assay with Staphylococcus aureus [2], 8 µg/mL (≈ 43 µM); against Staphylococcus aureus [3], over 128 µg/mL.
For the molecule `Oc1ccc2c(c1)CCc1ccc(cc1)Oc1cc(ccc1O)CCc1ccc-2c(O)c1` [RICCARDI C], the MIC in the assay with Staphylococcus aureus [1], in the assay on Staphylococcus aureus [2] and in the assay on Staphylococcus aureus [3] was 2 µg/mL (≈ 4.71 µM) each time.
For the molecule `Oc1ccc(-c2ccc(CCc3ccccc3)cc2O)c(CCc2ccccc2)c1`, the MIC in the assay on Staphylococcus aureus [1], in the assay on Staphylococcus aureus [2] and against Staphylococcus aureus [3] was 8 µg/mL (≈ 20.3 µM) in each case. Further, the result with Staphylococcus aureus [4], in the assay on Staphylococcus aureus [6], in the assay on Staphylococcus aureus [7], in the assay on Staphylococcus aureus [8] and with Staphylococcus aureus [9] was Active. The Activity in the assay with Staphylococcus aureus [5] was found to be 3 log10CFU/ml.
Consider `Oc1ccc(CCc2cccc(O)c2)cc1` [LUNULARIN], for which the MIC with Staphylococcus aureus [1], against Staphylococcus aureus [2] and against Staphylococcus aureus [3] was over 128 µg/mL in each case.
With `Oc1ccc(-c2ccccc2O)cc1`, the MIC in the assay on Staphylococcus aureus [1], against Staphylococcus aureus [2] and in the assay with Staphylococcus aureus [3] was over 128 µg/mL each time.
In the case of `Oc1ccc2c(c1)CCc1cccc(c1)-c1cccc(c1)CCc1ccc-2c(O)c1`, the MIC in the assay with Staphylococcus aureus [1], against Staphylococcus aureus [2] and against Staphylococcus aureus [3] was 0.5 µg/mL (≈ 1.27 µM) in each case.
On to `Cc1cc(O)ccc1-c1ccc(CCc2ccccc2)cc1O`, for which the MIC in the assay on Staphylococcus aureus [1], in the assay with Staphylococcus aureus [2] and against Staphylococcus aureus [3] was 16 µg/mL (≈ 52.6 µM) in each case. Moreover, the result with Staphylococcus aureus [4] and in the assay on Staphylococcus aureus [9] was Active.

Values taken from ChEMBL document CHEMBL3797152, “Minimum structural requirements for cell membrane leakage-mediated anti-MRSA activity of macrocyclic bis(bibenzyl)s” (2016).
